Measurements from article PMC4180501 (Biochimica et biophysica acta, 2012).
Changes are numbered by the printed parent chain.

How the values were obtained:
GK- W257 (W99R/W167F) = target: T1, GK- W257 (W99R/W167F) (Homo sapiens, UniProt P35557, W167F/W99R); test: NADP+-coupled spectrophotometric kinetic assay; type: biochemical; conditions: W-257, no GKA
T1 sequence (P35557 1-465 W99R/W167F): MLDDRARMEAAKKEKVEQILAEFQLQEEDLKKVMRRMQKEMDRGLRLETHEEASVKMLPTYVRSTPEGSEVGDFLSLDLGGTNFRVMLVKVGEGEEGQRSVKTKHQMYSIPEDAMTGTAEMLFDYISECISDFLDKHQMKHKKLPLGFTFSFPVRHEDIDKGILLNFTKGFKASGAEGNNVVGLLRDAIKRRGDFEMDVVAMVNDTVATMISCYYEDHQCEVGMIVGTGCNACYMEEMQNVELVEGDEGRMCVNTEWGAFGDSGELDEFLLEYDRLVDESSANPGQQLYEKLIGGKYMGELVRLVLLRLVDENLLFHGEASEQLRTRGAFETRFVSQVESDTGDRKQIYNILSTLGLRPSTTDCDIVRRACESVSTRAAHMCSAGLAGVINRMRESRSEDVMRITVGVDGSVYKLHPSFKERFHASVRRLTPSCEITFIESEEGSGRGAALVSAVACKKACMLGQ

GK-W167 (W99R/W257F) [1] = target: T2, GK-W167 (W99R/W257F) (Homo sapiens, UniProt P35557, W257F/W99R); test: D-glucose binding by tryptophan fluorescence titration; conditions: W-167, no GKA
T2 sequence (P35557 1-465 W99R/W257F): T1 sequence (P35557 1-465 W99R/W167F) with F167W, W257F

GK-W167 (W99R/W257F) [2] = target: T2, GK-W167 (W99R/W257F); test: DSC thermal denaturation; conditions: W-167 in buffer, 300 mM D-glucose
Procedure, shortened: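 Samples were degassed and scanned by DSC at 0.25 degree/min against a reference holding everything except protein. Tm and calorimetric ΔH were taken by integrating the Cp-vs-temperature thermogram; Cpm is the apparent heat capacity at the maximum.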

Question: What does the source list for OC[C@H]1OC(O)[C@H](O)[C@@H](O)[C@@H]1O (stereo partly drawn) [D-glucose]?
Answer: Glucose S0.5 (GK- W257 (W99R/W167F); 30% glycerol): 4.70 mM; kcat (GK- W257 (W99R/W167F); 30% glycerol): 6.37 s⁻¹; nH (Hill coefficient towards glucose) (GK- W257 (W99R/W167F); 30% glycerol): 1.43; Glucose S0.5 (GK- W257 (W99R/W167F); no glycerol): 9.82 mM; kcat (GK- W257 (W99R/W167F); no glycerol): 12.4 s⁻¹; kcat/S0.5 (GK- W257 (W99R/W167F); no glycerol): 1.27 s⁻¹ mM⁻¹; nH (Hill coefficient towards glucose) (GK- W257 (W99R/W167F); no glycerol): 1.23; Kd (GK-W167 (W99R/W257F) [1]; 20% glycerol): 90 µM; Kd (GK-W167 (W99R/W257F) [1]; no glycerol): 380 µM; Cp^m (GK-W167 (W99R/W257F) [2]): 90.4 kJ/mol/°C; ΔH thermal denaturation (GK-W167 (W99R/W257F) [2]): 410.0 kJ/mol; Tm (GK-W167 (W99R/W257F) [2]; DSC): 53.4 °C
